For series [1], the system named is BaF3. Briefly: Inhibition of EGFR-del19 mutant in mouse BaF3 cells assessed as inhibition of Akt phosphorylation at 10 to 1000 nM incubated for 6 hrs by Western blotting analysis. The following applies: dose 10-1000 nM. Type of series: cell-based. The procedure, abridged: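 Ba/F3 cells carrying the stated EGFR mutant were made IL-3-independent after 1 week of 7 µM blasticidin selection. They were grown in low-glucose DMEM with 10% FBS and exposed to inhibitor for 6 h. Cells were washed in cold PBS, lysed in SDS buffer (100 mM Tris, 1% SDS, 10% glycerol) and boiled 5 min. Protein was measured by BCA, run on SDS-PAGE, transferred to PVDF, blocked in 5% BSA or milk/TBS-T, and immunoblotted.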
For orientation: In western blotting, separated proteins are transferred to a membrane and probed.

A short description of series [2]: Toxicity against Balb-c nu/nu mouse xenografted with human PC-9 cells expressing EGFR-C797S/T790M/del19 mutant assessed as change in body weight at 75 mg/kg, po administered for 60 days and measured twice weekly in presence of panitumumab. The conditions noted are these: in vivo, 1440 h, time 60 day. Type of series: organism-based. The procedure, abridged: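 Mice bearing subcutaneous PC9 triple-mutant tumours in Balb-c nu/nu hosts were randomized at ~200 mm³. […] Body weights were taken twice weekly, N=6 per group.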
For orientation: Xenograft models place foreign cells or tissue in a host animal.

In series [3] the test system is BaF3. The following applies: Mus musculus, dose 30-1000 nM, time 6.0 hrs.
The test system of series [4] is BaF3. Briefly: Inhibition of EGFR-C797S/T790M/L858R mutant in mouse BaF3 cells assessed as inhibition of S6 phosphorylation at 10 to 1000 nM incubated for 6 hrs by Western blotting analysis. The class given is cell-based. The following applies: dose 10-1000 nM. In a few lines: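 Ba/F3 cells expressing EGFR-L858R-series mutants treated with inhibitors for 6 h. SDS lysates quantified by BCA, run on SDS-PAGE and blotted to PVDF. Probed for phospho-EGFR (Tyr1068), total EGFR and downstream phospho-proteins.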

In series [5] the test system is Epidermal growth factor receptor (Homo sapiens), P00533 [UNDEFINED MUTATION]. The conditions noted are these: PC-9, dose 10-1000 nM.
Epidermal growth factor receptor (Homo sapiens), P00533 [UNDEFINED MUTATION], sequence (P00533 whole entry, looked up, change not shown): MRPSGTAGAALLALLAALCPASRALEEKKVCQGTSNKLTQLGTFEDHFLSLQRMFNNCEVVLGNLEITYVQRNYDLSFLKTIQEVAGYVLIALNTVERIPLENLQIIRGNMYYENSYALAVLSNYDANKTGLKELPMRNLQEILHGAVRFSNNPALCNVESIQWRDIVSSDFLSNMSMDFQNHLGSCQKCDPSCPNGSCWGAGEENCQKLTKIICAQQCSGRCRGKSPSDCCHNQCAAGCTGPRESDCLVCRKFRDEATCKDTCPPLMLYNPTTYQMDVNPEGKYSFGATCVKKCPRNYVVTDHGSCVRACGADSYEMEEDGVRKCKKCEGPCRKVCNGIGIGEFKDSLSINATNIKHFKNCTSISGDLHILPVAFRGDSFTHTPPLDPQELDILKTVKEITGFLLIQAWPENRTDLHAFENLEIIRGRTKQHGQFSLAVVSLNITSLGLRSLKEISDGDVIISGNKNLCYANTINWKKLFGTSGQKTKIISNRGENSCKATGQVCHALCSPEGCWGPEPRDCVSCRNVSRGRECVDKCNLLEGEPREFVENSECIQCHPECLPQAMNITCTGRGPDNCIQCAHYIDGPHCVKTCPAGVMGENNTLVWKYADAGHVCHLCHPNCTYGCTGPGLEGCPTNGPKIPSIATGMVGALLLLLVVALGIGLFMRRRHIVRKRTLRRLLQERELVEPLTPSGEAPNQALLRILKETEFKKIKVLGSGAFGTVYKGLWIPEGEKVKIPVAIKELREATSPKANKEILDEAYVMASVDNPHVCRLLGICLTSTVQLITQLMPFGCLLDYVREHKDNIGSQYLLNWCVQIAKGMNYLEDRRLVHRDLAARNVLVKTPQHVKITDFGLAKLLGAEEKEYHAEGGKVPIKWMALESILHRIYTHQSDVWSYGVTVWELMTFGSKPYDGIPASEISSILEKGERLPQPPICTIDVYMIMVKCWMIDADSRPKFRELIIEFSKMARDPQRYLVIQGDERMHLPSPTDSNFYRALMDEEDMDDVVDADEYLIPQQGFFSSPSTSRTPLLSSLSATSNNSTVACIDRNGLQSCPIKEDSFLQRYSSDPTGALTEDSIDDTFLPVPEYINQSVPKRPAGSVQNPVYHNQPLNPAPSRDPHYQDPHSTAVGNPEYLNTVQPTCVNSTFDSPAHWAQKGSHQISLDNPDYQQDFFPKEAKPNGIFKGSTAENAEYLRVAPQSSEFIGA

Activity calls are given as the source filed them. The calls are words filed in the database; no cut-off is given here.

As to `COc1cc(N2CCC(N3CCN(C)CC3)CC2)ccc1Nc1ncc(Cl)c(Nc2ccccc2P(C)(C)=O)n1` [BRIGATINIB], the inhibition entry in series [1], in series [3], in series [4] and in series [5] was “Active” in each case. Besides, in series [2], the Activity entry is “Non-Toxic”.
